Measurements as given in ChEMBL document CHEMBL4673335, “Store-Operated Calcium Entry as a Therapeutic Target in Acute Pancreatitis: Discovery and Development of Drug-Like SOCE Inhibitors” (J Med Chem, 2020).
Active and inactive are the calls of the source. The calls are words filed in the database; no cut-off is given here.

Assays:
[1] = biological target: T1, ORAI1/STIM1 (Homo sapiens) (UniProt Q96D31+Q13586); test: Inhibition of STIM1/Orai1 (unknown origin) expressed in HEK293 cells assessed as reduction in tBHQ-induced calcium response at 10 uM relative to control; type: cell-based
T1 sequence (Q13586 23-685 partner limits assumed): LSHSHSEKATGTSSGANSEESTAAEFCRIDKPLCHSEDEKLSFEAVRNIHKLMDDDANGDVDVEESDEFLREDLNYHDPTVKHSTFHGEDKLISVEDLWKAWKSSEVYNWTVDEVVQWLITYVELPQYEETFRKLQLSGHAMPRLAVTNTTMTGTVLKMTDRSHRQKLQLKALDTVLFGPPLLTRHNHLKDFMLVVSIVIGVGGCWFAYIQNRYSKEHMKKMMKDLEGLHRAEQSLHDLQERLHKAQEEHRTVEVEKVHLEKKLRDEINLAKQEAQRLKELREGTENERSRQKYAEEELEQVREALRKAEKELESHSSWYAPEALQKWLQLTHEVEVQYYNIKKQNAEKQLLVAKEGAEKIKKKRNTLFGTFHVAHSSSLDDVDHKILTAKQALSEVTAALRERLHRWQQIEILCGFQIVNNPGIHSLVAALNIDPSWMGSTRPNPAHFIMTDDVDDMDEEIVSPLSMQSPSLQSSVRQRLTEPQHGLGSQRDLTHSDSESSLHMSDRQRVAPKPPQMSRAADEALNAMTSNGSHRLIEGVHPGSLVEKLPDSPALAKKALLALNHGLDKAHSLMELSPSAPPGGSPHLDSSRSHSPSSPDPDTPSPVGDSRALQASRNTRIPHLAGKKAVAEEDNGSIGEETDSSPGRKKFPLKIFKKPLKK
T1 sequence (Q96D31 whole entry): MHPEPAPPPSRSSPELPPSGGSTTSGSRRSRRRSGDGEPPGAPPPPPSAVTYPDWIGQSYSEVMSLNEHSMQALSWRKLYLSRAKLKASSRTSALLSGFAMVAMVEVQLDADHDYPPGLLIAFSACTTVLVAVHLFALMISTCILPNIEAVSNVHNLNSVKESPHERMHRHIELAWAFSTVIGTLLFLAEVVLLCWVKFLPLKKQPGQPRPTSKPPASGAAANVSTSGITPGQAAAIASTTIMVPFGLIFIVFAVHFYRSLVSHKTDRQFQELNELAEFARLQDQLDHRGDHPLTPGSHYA
Summary of the method: (§1)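 HEK cells, calcium imaging by fluorescence microscopy. Ca2+ added after 600 s and intracellular levels recorded. Traces averaged over 200 cells, then scored as AUC, peak amplitude and slope of the Ca2+ rise versus untreated control. Compound working solutions diluted from a 50 mM DMSO stock to 0.1% DMSO in physiologic buffer.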

HEK293 [2] = test: Cytotoxicity in HEK293 cells assessed as cell viability at 50 uM after 72 hrs in presence of excess uridine by MTT assay; type: cell-based; settings: human, hek293, 72 h
Summary of the method: (§2)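 MTT viability in HEK cells after 72 h treatment at 50 μM, with or without 100 μM uridine. MTT at 0.25 mg/mL final for 60 min at 37 °C, solubilized in isopropyl alcohol/HCl (1 M), absorbance read at 570 nm. Mean ± SEM, Student t-test against control.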

HEK293 [3] = test: Cytotoxicity in HEK293 cells assessed as cell viability at 50 uM after 72 hrs by MTT assay; type: cell-based; settings: human, hek293, 72 h; summary of the method: as §2
[4] = biological target: T1, ORAI1/STIM1 (Homo sapiens); test: Inhibition of STIM1/Orai1 (unknown origin) expressed in HEK293 cells assessed as reduction in tBHQ-induced calcium response by measuring decrease in peak amplitude of calcium entry at 10 uM relative to control; type: cell-based; summary of the method: as §1
[5] = biological target: T1, ORAI1/STIM1 (Homo sapiens); test: Inhibition of STIM1/Orai1 (unknown origin) expressed in HEK293 cells assessed as reduction in tBHQ-induced calcium response by measuring decrease in slope of calcium entry at 10 uM relative to control; type: cell-based; summary of the method: as §1
[6] = biological target: T1, ORAI1/STIM1 (Homo sapiens); test: Inhibition of STIM1/Orai1 (unknown origin) expressed in HEK293 cells assessed as reduction in tBHQ-induced calcium response by measuring decrease in calcium entry AUC at 10 uM relative to control; type: cell-based; summary of the method: as §1
HEK293 [7] = test: Cytotoxicity in HEK293 cells assessed as cell viability at 10 uM after 24 hrs by MTT assay; type: cell-based; settings: human, hek293, 24 h
Summary of the method: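 MTT viability assay. HEK cells seeded at 20,000 per well, treated 24 h after plating for a further 24 h. MTT at 0.25 mg/mL final for 60 min at 37 °C. Crystals dissolved in isopropyl alcohol/HCl (1 M), absorbance read at 570 nm. Compounds diluted to 0.1% DMSO in culture medium.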

ORAI1/STIM1 = ORAI1/STIM1 (Homo sapiens, UniProt Q13586+Q96D31); test: Inhibition of STIM1/Orai1 (unknown origin) expressed in HEK293 cells assessed as reduction in tBHQ-induced calcium response; type: cell-based
ORAI1/STIM1, sequence (Q96D31 whole entry): as above
ORAI1/STIM1, sequence (Q13586 whole entry): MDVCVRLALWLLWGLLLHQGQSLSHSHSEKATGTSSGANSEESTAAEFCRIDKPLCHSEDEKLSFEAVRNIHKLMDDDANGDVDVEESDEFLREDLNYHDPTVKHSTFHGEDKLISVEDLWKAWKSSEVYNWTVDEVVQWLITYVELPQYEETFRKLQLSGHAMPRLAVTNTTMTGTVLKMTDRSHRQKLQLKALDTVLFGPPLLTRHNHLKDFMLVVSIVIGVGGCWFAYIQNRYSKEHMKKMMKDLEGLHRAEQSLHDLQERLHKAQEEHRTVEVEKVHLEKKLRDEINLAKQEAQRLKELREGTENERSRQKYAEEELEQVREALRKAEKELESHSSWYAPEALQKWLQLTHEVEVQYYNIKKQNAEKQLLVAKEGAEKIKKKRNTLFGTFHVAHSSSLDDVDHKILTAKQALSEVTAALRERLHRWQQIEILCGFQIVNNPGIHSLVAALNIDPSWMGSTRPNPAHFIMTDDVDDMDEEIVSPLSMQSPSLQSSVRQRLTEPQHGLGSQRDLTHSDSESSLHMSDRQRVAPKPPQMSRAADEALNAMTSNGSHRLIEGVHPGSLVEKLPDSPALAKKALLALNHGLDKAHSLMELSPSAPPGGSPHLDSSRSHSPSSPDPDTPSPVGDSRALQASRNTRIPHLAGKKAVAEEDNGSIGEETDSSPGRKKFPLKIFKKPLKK

[8] = Metabolic stability in mouse liver microsomes assessed as compound remaining after 1 hr; type: ADME, Microsome; settings: read-out: Stabilty
Summary of the method: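 Pooled male CD-1 mouse liver microsomes (20 mg/mL protein stock), NADPH-activated. Substrate at 5 μM. Residual parent measured after 1 h incubation.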

[9] = Thermodynamic aqueous solubility; type: physicochemical; settings: read-out: Therm_solubility
Summary of the method: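 About 3 mg compound in 3 mL deionized water, vortexed, sonicated 5 min, then shaken overnight at 25 °C. Filtered through a 0.22 μm membrane, DMSO added, diluted about 1:10 in water. Quantified by LC–UV against DMSO standard solutions.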

[10] = dose 3.0 µM, in the assay text read “at 3 uM” for “at 10 uM”

## COc1cccc(OC)c1-c1ccc(-n2cc(-c3cccc(C(=O)O)c3)nn2)cc1
[1]; dose 10.0 µM
  inhibition: 25.8%

## COc1ccc(OC)c(-c2ccc(-n3cc(-c4ccccn4)nn3)cc2)c1
[1]; dose 10.0 µM
  inhibition: 0%

## COc1ccccc1-c1ccc(-c2cn(-c3cccc(C(=O)O)c3)nn2)cc1
[1]; [10]
  inhibition: 12%

## Cc1cccc(F)c1C(=O)Nc1cnc(-c2cc3c(cc2Cl)OC(F)(F)O3)cn1 [ZEGOCRACTIN]
HEK293 [2]
  Activity: Toxic
HEK293 [3]
  Activity: Toxic

## O=C(O)c1cccc(-c2cn(-c3ccc(-c4cccc(O)c4)cc3)nn2)c1
[1]; [10]
  inhibition: 0%

## COc1ccc(-c2ccc(-c3cn(-c4cccc(C(=O)O)c4)nn3)cc2)c(OC)c1
[1]; dose 10.0 µM
  inhibition: 53%

## O=C(O)c1cccc(-c2cn(-c3ccc(-c4ccc5c(c4)OCCO5)cc3)nn2)c1 [listing 1 of 2 here]
[4]
  inhibition: Active
[1]; dose 10.0 µM
  inhibition: 77.5%
[5]
  inhibition: Active
[6]
  inhibition: Active

## O=C(O)c1cccc(C(=O)Nc2ccc(-c3ccc4c(c3)OCCO4)cc2)c1
HEK293 [2]
  Activity: Non-Toxic
[1]; dose 10.0 µM
  inhibition: 51.8%
HEK293 [7]
  Activity: 50.3%
HEK293 [3]
  Activity: Toxic

## COc1ccc(-c2ccc(-n3cc(-c4cccc(C(=O)O)c4)nn3)cc2)cc1OC
[1]; [10]
  inhibition: 54.3%

## COc1ccc(OC)c(-c2ccc(-c3cn(-c4ccnc(C(=O)O)c4)nn3)cc2)c1
[1]; dose 10.0 µM
  inhibition: 57.2%

## CSc1cccc(-c2ccc(-c3cn(-c4cccc(C(=O)O)c4)nn3)cc2)c1
[1]; dose 10.0 µM
  inhibition: 0%

## COC(=O)c1cc(-n2cc(-c3ccc(-c4cc(OC)ccc4OC)cc3)nn2)ccn1
[1]; dose 10.0 µM
  inhibition: 73.5%

## O=C(O)c1cccc(-n2cc(-c3ccc(-c4ccccc4)cc3)nn2)c1
[1]; [10]
  inhibition: 1.8%

## COc1cccc(-c2ccc(-c3cn(-c4cccc(C(=O)O)c4)nn3)cc2)c1OC
[4]
  inhibition: Active
[1]; dose 10.0 µM
  inhibition: 93.3%
ORAI1/STIM1
  IC50: 781 nM
[5]
  inhibition: Active
[6]
  inhibition: Active

## COc1ccc(F)c(-c2ccc(-n3cc(-c4cccc(C(=O)O)c4)nn3)cc2)c1 [listing 1 of 2 here]
[4]
  inhibition: Active
[1]; dose 10.0 µM
  inhibition: 74.7%
[5]
  inhibition: Active
[6]
  inhibition: Active

## COc1cccc(-c2ccc(-c3cn(-c4cccc(C(=O)O)c4)nn3)cc2)c1
[1]; [10]
  inhibition: 29.5%

## COc1ccc(OC)c(-c2ccc(-c3cn(-c4cccnc4)nn3)cc2)c1
[1]; dose 10.0 µM
  inhibition: 1.2%

## O=C(O)c1cccc(-n2cc(-c3ccc(-c4ccc5c(c4)OCCO5)cc3)nn2)c1
[1]; dose 10.0 µM
  inhibition: 81.1%
HEK293 [7]
  Activity: 71.7%

## COc1ccc(-c2ccc(-n3cc(-c4cccc(C(=O)O)c4)nn3)cc2)c(OC)c1
[1]; dose 10.0 µM
  inhibition: 56.4%

## COc1cc(OC)cc(-c2ccc(-n3cc(-c4cccc(C(=O)O)c4)nn3)cc2)c1 [listing 1 of 2 here]
HEK293 [2]
  Activity: Non-Toxic
ORAI1/STIM1
  IC50: 802 nM
HEK293 [7]
  Activity: 94.3%
HEK293 [3]
  Activity: Non-Toxic

## COc1ccc(F)c(-c2ccc(-c3cn(-c4cccc(C(=O)O)c4)nn3)cc2)c1
[4]
  inhibition: Active
[1]; dose 10.0 µM
  inhibition: 88.9%
ORAI1/STIM1
  IC50: 866 nM
HEK293 [7]
  Activity: 92.3%
[5]
  inhibition: Active
[6]
  inhibition: Active

## COc1cccc(-c2ccc(-n3cc(-c4cccc(C(=O)[O-])c4)nn3)cc2)c1.[Na+]
[8]
  remaining at 1 h: 91%
[9]
  solubility thermodynamic: 856 µg/mL

## COc1ccc(OC)c(-c2ccc(-c3cn(-c4ccncc4)nn3)cc2)c1
[1]; dose 10.0 µM
  inhibition: -1.7%

## O=C(Nc1ccc(-n2nc(C(F)(F)F)cc2C(F)(F)F)cc1)c1ccncc1F
HEK293 [2]
  Activity: Toxic
HEK293 [3]
  Activity: Toxic

## COc1cc(OC)cc(-c2ccc(-n3cc(-c4cccc(C(=O)O)c4)nn3)cc2)c1 [listing 2 of 2 here]
[4]
  inhibition: Active
[1]; [10]
  inhibition: 73.8%
[5]
  inhibition: Active
[6]
  inhibition: Active

## O=C(O)c1cccc(-n2cc(-c3ccc(-c4cccc5c4OCCO5)cc3)nn2)c1
[1]; dose 10.0 µM
  inhibition: 44.1%

## COc1ccccc1-c1ccc(-n2cc(-c3cccc(C(=O)O)c3)nn2)cc1
[1]; dose 10.0 µM
  inhibition: 45.9%

## COc1cccc(-c2ccc(-n3cc(-c4cccc(C(=O)O)c4)nn3)cc2)c1 [listing 1 of 2 here]
[4]
  inhibition: Active
[1]; [10]
  inhibition: 85.1%
[5]
  inhibition: Active
[6]
  inhibition: Active

## COc1ccc(OC)c(-c2ccc(-c3cn(-c4ccncc4F)nn3)cc2)c1
[1]; dose 10.0 µM
  inhibition: 26.2%

## O=C([O-])c1cccc(-c2cn(-c3ccc(-c4ccc5c(c4)OCCO5)cc3)nn2)c1.[Na+]
[8]
  remaining at 1 h: 94%
[9]
  solubility thermodynamic: 668 µg/mL

## C/C(O)=C(\C#N)C(=O)Nc1ccc(C(F)(F)F)cc1 [TERIFLUNOMIDE]
HEK293 [3]
  Activity: Non-Toxic

## COc1cc(OC)cc(-c2ccc(-c3cn(-c4cccc(C(=O)O)c4)nn3)cc2)c1
[1]; dose 10.0 µM
  inhibition: 75.4%

## COc1ccc(OC)c(-c2ccc(-n3cc(-c4ccnc(C(=O)O)c4)nn3)cc2)c1
[1]; dose 10.0 µM
  inhibition: 79.9%

## CSc1cccc(-c2ccc(-n3cc(-c4cccc(C(=O)O)c4)nn3)cc2)c1
[1]; [10]
  inhibition: 23.6%

## COc1ccc(OC)c(-c2ccc(-n3cc(-c4cccc(C(=O)O)c4)nn3)cc2)c1
[1]; dose 10.0 µM
  inhibition: 76.2%

## COc1cc(OC)cc(-c2ccc(-n3cc(-c4cccc(C(=O)[O-])c4)nn3)cc2)c1.[Na+]
[8]
  remaining at 1 h: 92%
[9]
  solubility thermodynamic: 18.7 µg/mL

## COc1cccc(-c2ccc(-n3cc(-c4cccc(C(=O)O)c4)nn3)cc2)c1 [listing 2 of 2 here]
HEK293 [2]
  Activity: Non-Toxic
ORAI1/STIM1
  IC50: 807 nM
HEK293 [3]
  Activity: Non-Toxic

## COc1ccc(-c2ccc(-c3cn(-c4cccc(C(=O)O)c4)nn3)cc2)cc1OC
[1]; dose 10.0 µM
  inhibition: 39.6%

## O=C(O)c1cccc(-c2cn(-c3ccc(-c4ccc5c(c4)OCCO5)cc3)nn2)c1 [listing 2 of 2 here]
HEK293 [2]
  Activity: Non-Toxic
ORAI1/STIM1
  IC50: 1200 nM
HEK293 [3]
  Activity: Non-Toxic

## O=C(O)c1cccc(-c2cn(-c3ccc(-c4ccccc4)cc3)nn2)c1
[1]; dose 10.0 µM
  inhibition: 51%

## O=C(O)c1cccc(NC(=O)c2ccc(-c3ccc4c(c3)OCCO4)cc2)c1
HEK293 [2]
  Activity: Non-Toxic
[1]; dose 10.0 µM
  inhibition: 22.6%
HEK293 [7]
  Activity: 95.3%

## COc1ccc(OC)c(-c2ccc(-c3cn(-c4cccc(C(=O)O)c4)nn3)cc2)c1
[4]
  inhibition: Active
[1]; dose 10.0 µM
  inhibition: 87.8%
ORAI1/STIM1
  IC50: 1790 nM
HEK293 [7]
  Activity: 71.8%
[6]
  inhibition: Active

## COc1ccc(OC)c(-c2ccc(-n3cc(-c4ccncc4F)nn3)cc2)c1
[1]; dose 10.0 µM
  inhibition: -4.9%

## COc1ccc(F)c(-c2ccc(-n3cc(-c4cccc(C(=O)O)c4)nn3)cc2)c1 [listing 2 of 2 here]
HEK293 [2]
  Activity: Non-Toxic
ORAI1/STIM1
  IC50: 361 nM
HEK293 [7]
  Activity: 91.1%
HEK293 [3]
  Activity: Non-Toxic

## O=C(O)c1cccc(-n2cc(-c3ccc(-c4ccc5c(c4)OCO5)cc3)nn2)c1
[1]; dose 10.0 µM
  inhibition: 0%

## COc1ccc(F)c(-c2ccc(-n3cc(-c4cccc(C(=O)[O-])c4)nn3)cc2)c1.[Na+]
[8]
  remaining at 1 h: 93%
[9]
  solubility thermodynamic: 1170 µg/mL

## O=C(O)c1cccc(-c2cn(-c3ccc(-c4ccc5c(c4)OCO5)cc3)nn2)c1
[1]; dose 10.0 µM
  inhibition: 67.3%

## O=C(O)c1cccc(-c2cn(-c3ccc(-c4cccc5c4OCCO5)cc3)nn2)c1
[4]
  inhibition: Active
[1]; [10]
  inhibition: 70.9%
ORAI1/STIM1
  IC50: 1620 nM
HEK293 [7]
  Activity: 90.5%
[5]
  inhibition: Active
[6]
  inhibition: Active

## Cc1c(-c2ccc(-c3ccccc3F)cc2)nc2ccc(F)cc2c1C(=O)O [BREQUINAR]
HEK293 [3]
  Activity: Non-Toxic
